Test results taken from ChEMBL document CHEMBL5724801, “EUbOPEN Chemogenomics Library - Multiplex” (2024).
Where “and” joins values, the source holds several entries; their conditions need not be identical. Equal values may be shown once.

System: HEK-293T
Assay: Multiplex assay against HEK293T
Assay type: toxicity, cell-based
Settings: human
Procedure, shortened: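 Tubulin, mitochondrial-mass and membrane-permeability phenotypes are per cents of healthy-nucleus cells. Cells were gated by CellPathfinder machine learning into Hoechst high-intensity objects or normal cells, normal cells into healthy, pyknosed or fragmented nuclei, and pyknosed cells into mitotic or apoptotic. Before that, live cells stained at seeding with Hoechst33342, BioTracker Green Microtubule Cytoskeleton Dye, MitoTracker Red and Annexin V Alexa Fluor 680 were imaged on a CQ1 microscope at 37°C and 5% CO2 after compound addition.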

[1] = 12 h, 1 µM, compound concentration 1 uM
[2] = 12 h, 10 µM, compound concentration 10 uM
[3] = 24 h, 1 µM, compound concentration 1 uM
[4] = 24 h, 10 µM, compound concentration 10 uM
[5] = 48 h, 1 µM, compound concentration 1 uM
[6] = 48 h, 10 µM, compound concentration 10 uM

SMILES: CCCn1c(=O)c2[nH]c(C3CCCC3)nc2n(CCC)c1=O [1,3-DIPROPYL-8-CYCLOPENTYLXANTHINE [DPCPX]]
- Population Apoptotic (%) [1]: 35% and 54%
- Population Fragmented Nuclei (%) [1]: 7% and 3%
- Population Healthy Nuclei (%) [1]: 79% and 81%
- Population Hoechst High Intensity Objects (%) [1]: 6% and 3%
- Population Membrane Permeable-Phenotype (%) [1]: 0%
- Population Mitochondria Different-Phenotype (%) [1]: 44% and 52%
- Population Mitotic Cells (%) [1]: 64% and 45%
- Population Normal (%) [1]: 93% and 96%
- Population Pyknosed Nuclei (%) [1]: 12% and 14%
- Population Tubulin-Different-Phenotype (%) [1]: 32% and 15%
- Total Cell Count [1]: 443 and 361
- Population Apoptotic (%) [2]: 60% and 54%
- Population Fragmented Nuclei (%) [2]: 12% and 7%
- Population Healthy Nuclei (%) [2]: 68% and 75%
- Population Membrane Permeable-Phenotype (%) [2]: 0%
- Population Mitochondria Different-Phenotype (%) [2]: 58% and 68%
- Population Mitotic Cells (%) [2]: 39% and 45%
- Population Normal (%) [2]: 94% and 81%
- Population Pyknosed Nuclei (%) [2]: 19% and 16%
- Population Tubulin-Different-Phenotype (%) [2]: 51% and 45%
- Total Cell Count [2]: 295 and 337
- Population Apoptotic (%) [3]: 26% and 28%
- Population Fragmented Nuclei (%) [3]: 8% and 7%
- Population Healthy Nuclei (%) [3]: 78% and 82%
- Population Hoechst High Intensity Objects (%) [3]: 4% and 3%
- Population Membrane Permeable-Phenotype (%) [3]: 1% and 0%
- Population Mitochondria Different-Phenotype (%) [3]: 25% and 45%
- Population Mitotic Cells (%) [3]: 73% and 71%
- Population Normal (%) [3]: 95% and 96%
- Population Pyknosed Nuclei (%) [3]: 13% and 10%
- Population Tubulin-Different-Phenotype (%) [3]: 20% and 19%
- Total Cell Count [3]: 610 and 403
- Population Apoptotic (%) [4]: 50% and 41%
- Population Fragmented Nuclei (%) [4]: 8% and 7%
- Population Healthy Nuclei (%) [4]: 76% and 79%
- Population Membrane Permeable-Phenotype (%) [4]: 0%
- Population Mitochondria Different-Phenotype (%) [4]: 43% and 55%
- Population Mitotic Cells (%) [4]: 50% and 58%
- Population Normal (%) [4]: 95% and 84%
- Population Pyknosed Nuclei (%) [4]: 14% and 13%
- Population Tubulin-Different-Phenotype (%) [4]: 40% and 31%
- Total Cell Count [4]: 379 and 411
- Population Apoptotic (%) [5]: 33% and 39%
- Population Fragmented Nuclei (%) [5]: 11% and 14%
- Population Healthy Nuclei (%) [5]: 81% and 80%
- Population Hoechst High Intensity Objects (%) [5]: 1% and 3%
- Population Membrane Permeable-Phenotype (%) [5]: 1% and 0%
- Population Mitochondria Different-Phenotype (%) [5]: 17% and 22%
- Population Mitotic Cells (%) [5]: 66% and 60%
- Population Normal (%) [5]: 98% and 96%
- Population Pyknosed Nuclei (%) [5]: 7% and 5%
- Population Tubulin-Different-Phenotype (%) [5]: 17% and 13%
- Total Cell Count [5]: 957 and 593
- Population Apoptotic (%) [6]: 29% and 45%
- Population Fragmented Nuclei (%) [6]: 14%
- Population Healthy Nuclei (%) [6]: 76% and 75%
- Population Hoechst High Intensity Objects (%) [6]: 3% and 7%
- Population Membrane Permeable-Phenotype (%) [6]: 1% and 0%
- Population Mitochondria Different-Phenotype (%) [6]: 37% and 36%
- Population Mitotic Cells (%) [6]: 70% and 54%
- Population Normal (%) [6]: 96% and 92%
- Population Pyknosed Nuclei (%) [6]: 8% and 10%
- Population Tubulin-Different-Phenotype (%) [6]: 30% and 23%
- Total Cell Count [6]: 511 and 516
